Two molecules from ChEMBL document CHEMBL4422628, “Discovery of first-in-class thiazole-based dual FFA1/PPARδ agonists as potential anti-diabetic agents” (Eur J Med Chem, 2019) can be followed below.

The EC50 is the concentration needed to bring the measured effect to its halfway point. By CL/F is commonly meant clearance divided by bioavailability, as obtained after extravascular dosing. One may read the Cmax as the maximum level reached in the sampled fluid or tissue. A word on the AUC(0-t): it is the area under the concentration-time curve up to a stated or last time point. One may read the half-life as how long it takes for the measured level to halve.

The subject of series [1] is Mus musculus. The experiment in a line: Antidiabetic activity in ob/ob mouse assessed as reduction in blood glucose AUC (0 to 120 mins) at 40 mg/kg, po administered as single dose pretreated for 30 mins followed by glucose-challenge by glucometric analysis relative to control. The format is functional. The arrangement: scale not given: the % may be the effect or the level left. An outline of the steps: (§1)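 Male ob/ob mice (six weeks old on arrival, acclimatized one week) were fasted 12 h and randomized (n = 6/group). Each received a single oral dose in 0.5% carboxymethyl cellulose vehicle, then 3 g/kg oral glucose 30 min later. Blood glucose was measured by glucometer at −30, 0, 15, 30, 60 and 120 min. Glucose AUC0-120min was calculated, mean ± SD.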

Series [2] concerns the target Free fatty acid receptor 1 (Homo sapiens, UniProt O14842). The experiment in a line: Agonist activity at human FFA1 receptor expressed in CHO cells by Fluo 4-AM dye based FLIPR assay. It counts as cell-based. Summed up: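 hFFA1-expressing CHO cells were loaded for 1 h at 37 °C with buffer containing 2.5 μg/mL Fluo 4-AM, 0.1% fatty acid-free BSA and 2.5 mmol/L probenecid. Compounds were added and calcium flux was read on FLIPR. Activity = (A–B)/(C–B)×100%, where A is the compound response, B the vehicle response and C the 10 μM γ-linolenic acid response.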

Series [3] addresses T1, Peroxisome proliferator-activated receptor delta (Homo sapiens, UniProt Q03181).
T1 sequence (Q03181 whole entry): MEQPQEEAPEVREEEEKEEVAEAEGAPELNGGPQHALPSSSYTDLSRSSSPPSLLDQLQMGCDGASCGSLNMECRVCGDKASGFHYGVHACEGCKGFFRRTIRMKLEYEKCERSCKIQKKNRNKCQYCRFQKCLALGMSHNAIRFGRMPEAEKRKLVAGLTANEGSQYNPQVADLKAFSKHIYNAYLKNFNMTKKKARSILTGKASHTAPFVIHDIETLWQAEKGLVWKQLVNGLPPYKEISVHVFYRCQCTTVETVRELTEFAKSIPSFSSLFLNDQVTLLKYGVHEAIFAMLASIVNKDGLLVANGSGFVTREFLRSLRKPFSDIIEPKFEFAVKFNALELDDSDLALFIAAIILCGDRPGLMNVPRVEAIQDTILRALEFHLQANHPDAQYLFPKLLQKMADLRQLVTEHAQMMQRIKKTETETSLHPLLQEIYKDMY
Kind of series: Transactivation of GAL4-fused human PPARdelta LBD expressed in HEK293 cells after 18 hrs by luciferase reporter gene assay. It counts as cell-based.

Series [4] addresses T2, Peroxisome proliferator-activated receptor alpha (Homo sapiens, UniProt Q07869).
T2 sequence (Q07869 whole entry): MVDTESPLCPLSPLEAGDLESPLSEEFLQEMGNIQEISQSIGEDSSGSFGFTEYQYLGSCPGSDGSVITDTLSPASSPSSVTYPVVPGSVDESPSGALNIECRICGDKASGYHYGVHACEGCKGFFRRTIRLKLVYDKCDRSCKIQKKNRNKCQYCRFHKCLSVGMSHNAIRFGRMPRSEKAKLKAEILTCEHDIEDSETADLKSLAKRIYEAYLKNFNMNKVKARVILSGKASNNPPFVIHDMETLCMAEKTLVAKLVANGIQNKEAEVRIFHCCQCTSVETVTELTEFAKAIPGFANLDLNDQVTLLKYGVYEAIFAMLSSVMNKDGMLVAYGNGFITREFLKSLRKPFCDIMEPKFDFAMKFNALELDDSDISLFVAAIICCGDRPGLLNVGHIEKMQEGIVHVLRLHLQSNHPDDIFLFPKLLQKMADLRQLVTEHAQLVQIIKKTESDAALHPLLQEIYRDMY
Kind of series: Transactivation of GAL4-fused human PPARalpha LBD expressed in HEK293 cells after 18 hrs by luciferase reporter gene assay. The format is cell-based. Summed up:
(§2)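 HepG2 or HEK293 cells were transfected with pBIND-PPARα, -δ or -γ (GAL4 fusion). Compounds at varying concentrations were incubated for 18 h. Cells were then lysed and firefly and renilla luciferase were read by dual-luciferase assay.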
(Reporter assays use an easily measured gene product as a stand-in for the process of interest.)

Series [5] deals with T3, Peroxisome proliferator-activated receptor gamma (Homo sapiens, UniProt P37231).
T3 sequence (P37231 whole entry): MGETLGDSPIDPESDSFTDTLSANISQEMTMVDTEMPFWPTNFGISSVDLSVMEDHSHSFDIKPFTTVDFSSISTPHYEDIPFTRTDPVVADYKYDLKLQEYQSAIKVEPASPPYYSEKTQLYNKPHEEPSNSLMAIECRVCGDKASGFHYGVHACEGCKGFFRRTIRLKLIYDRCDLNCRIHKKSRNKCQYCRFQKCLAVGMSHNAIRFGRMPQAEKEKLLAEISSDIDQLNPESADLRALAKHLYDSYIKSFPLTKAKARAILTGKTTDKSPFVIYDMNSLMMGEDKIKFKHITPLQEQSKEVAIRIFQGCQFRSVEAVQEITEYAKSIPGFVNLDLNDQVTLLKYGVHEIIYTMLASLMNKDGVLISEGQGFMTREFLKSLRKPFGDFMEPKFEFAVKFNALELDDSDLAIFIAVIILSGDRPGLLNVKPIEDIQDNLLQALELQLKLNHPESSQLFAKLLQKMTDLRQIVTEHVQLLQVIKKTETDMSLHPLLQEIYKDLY
The experiment in a line: Transactivation of GAL4-fused human PPARgamma LBD expressed in HEK293 cells after 18 hrs by luciferase reporter gene assay. The format is cell-based. An outline of the steps: as §2

Series [6] is described as follows: Clearance in Sprague-Dawley rat at 3 mg/kg, po by LC-MS/MS analysis. It counts as ADME, organism-based. To be noted: in vivo.
Series [7] in a line: Cmax in Sprague-Dawley rat at 3 mg/kg, po by LC-MS/MS analysis. It counts as ADME, organism-based. The arrangement: dose 3 mg/kg, route oral. Particulars: in vivo.
Series [8] in a line: AUC (0 to 24 hrs) in Sprague-Dawley rat at 3 mg/kg, po by LC-MS/MS analysis. It counts as ADME, organism-based. To be noted: in vivo. The arrangement: dose 3 mg/kg, time < 24 hr, route oral.
A short description of series [9]: Half life in Sprague-Dawley rat at 3 mg/kg, po by LC-MS/MS analysis. To be noted: in vivo. The format is ADME, organism-based.
The subject of series [10] is Mus musculus. The experiment in a line: Antidiabetic activity in ob/ob mouse assessed as change in blood glucose AUC (0 to 120 mins) at 10 mg/kg, po administered as single dose pretreated for 30 mins followed by glucose-challenge by glucometric analysis relative to control. It counts as functional. Summed up:
as §1

The subject of series [11] is Mus musculus. Kind of series: Antidiabetic activity in ob/ob mouse assessed as reduction in blood glucose AUC (0 to 120 mins) at 30 mg/kg, po administered as single dose pretreated for 30 mins followed by glucose-challenge by glucometric analysis relative to control. The format is functional. The arrangement: scale not given: the % may be the effect or the level left. An outline of the steps: as §1

The test system of series [12] is Mus musculus. The experiment in a line: Antidiabetic activity in ob/ob mouse assessed as reduction in blood glucose AUC (0 to 120 mins) at 100 mg/kg, po administered as single dose pretreated for 30 mins followed by glucose-challenge by glucometric analysis relative to control. It counts as functional. The arrangement: scale not given: the % may be the effect or the level left. Summed up:
as §1

The subject of series [13] is Mus musculus. The experiment in a line: Antidiabetic activity in po dosed ob/ob mouse assessed as reduction in blood glucose AUC (0 to 120 mins) administered as single dose pretreated for 30 mins followed by glucose-challenge by glucometric analysis. It counts as functional, organism-based. An outline of the steps:
as §1

Chain of Free fatty acid receptor 1 (O14842 whole entry): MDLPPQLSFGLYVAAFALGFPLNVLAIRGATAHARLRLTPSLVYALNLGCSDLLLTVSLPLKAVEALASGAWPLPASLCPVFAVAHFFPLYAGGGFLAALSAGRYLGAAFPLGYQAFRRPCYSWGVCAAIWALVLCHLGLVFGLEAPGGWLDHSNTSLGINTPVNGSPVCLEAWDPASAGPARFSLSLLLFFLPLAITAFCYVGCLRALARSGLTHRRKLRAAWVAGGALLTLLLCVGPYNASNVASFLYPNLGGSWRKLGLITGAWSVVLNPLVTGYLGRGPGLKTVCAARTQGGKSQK

With `Cc1cc(OCCCS(C)(=O)=O)cc(C)c1-c1cccc(COc2ccc3c(c2)OC[C@H]3CC(=O)O)c1`, the Activity in the series with Mus musculus [1] turned out to be 15.7%.

Turning to `Cc1nc(-c2ccc(C(F)(F)F)cc2)sc1COc1ccc2c(c1)OC[C@H]2CC(=O)O`, the EC50 is 68 nM in series [2], 102 nM in series [3], above 10000 nM in series [4] and above 10000 nM in [5]. Moreover, the CL/F in series [6] was 0.279 mL/min/kg. In series [7], this molecule showed a Cmax of 9450 ng/mL. In series [8], this molecule returned an exposure AUC(0-t) at 24 h of 95600 ng·h/mL. The half-life in [9] is 4.31 h. Further, the Activity with Mus musculus [10] was 1.1%; with Mus musculus [11], 6.1%; in the series on Mus musculus [12] it was 10.9%; in the series with Mus musculus [13] it was “Dose-dependent effect”.
